Experimental findings from ChEMBL document CHEMBL1157338, “5-alkylresorcinols from Merulius incarnatus” (J Nat Prod, 2006) are described below.

In brackets after ≈: the same amount, converted by molar mass. Activity calls are given as the source filed them. No cut-off for these calls is given here.

One data set concerns Candida albicans. The data set can be described thus: Antimicrobial activity against Candida albicans ATCC 90028 by broth dilution method. The class given is functional, organism-based.
Another data set relates to Nakaseomyces glabratus. The data set can be described thus: Antimicrobial activity against Candida glabrata ATCC 90030 by broth dilution method. The class given is functional, organism-based.
The next data set deals with Aspergillus fumigatus. The data set can be described thus: Antimicrobial activity against Aspergillus fumigatus ATCC 90906 by broth dilution method. Type of data set: functional, organism-based.
A further data set relates to Pichia kudriavzevii. The data set can be described thus: Antimicrobial activity against Candida krusei ATCC 6258 by broth dilution method. Type of data set: functional, organism-based.
A further data set deals with Leishmania major. The data set can be described thus: Antileishmanial activity against Leishmania major MRHO/IR/75/ER promastigotes after 72 hrs by alamar blue assay. The class given is functional, organism-based. The procedure, abridged:
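Alamar Blue read-out against promastigotes, with pentamidine and amphotericin B as reference standards.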

Data set [1] has as its system Mycobacterium intracellulare. The data set can be described thus: Antimicrobial activity against Mycobacterium intracellular ATCC 23068 by alamar blue method. The class given is functional, organism-based. The procedure, abridged:
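Modified Alamar Blue procedure, highest concentration 20 µg/mL. IC50 taken from dose-response curves, with amphotericin B as positive control.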

In another data set the test system is Staphylococcus aureus. The data set can be described thus: Antimicrobial activity against methicillin-resistant Staphylococcus aureus ATCC 43300 by antimicrobial susceptibility test. The class given is functional, organism-based.
In a further data set the test system is Vero. The data set can be described thus: Cytotoxicity against african green monkey Vero cells at 25 ug/ml. Type of data set: cell-based. The settings on record: chlorocebus sabaeus.
For another data set, the system named is Cryptococcus neoformans. The data set can be described thus: Antimicrobial activity against Cryptococcus neoformans ATCC 90113 by broth dilution method. The class given is functional, organism-based.

With `CCCCCCCCCCCCCCCc1cc(O)cc(O)c1`, the result in the data set on Candida albicans, with Nakaseomyces glabratus, in the data set with Aspergillus fumigatus and in the data set on Pichia kudriavzevii was inactive.

Regarding `N=C(N)c1ccc(OCCCCCOc2ccc(C(=N)N)cc2)cc1` [PENTAMIDINE], in the data set on Leishmania major, inhibition was half-maximal at 0.6 µg/mL (≈ 1.76 µM) (IC50) and the IC90 stood at 1.9 µg/mL (≈ 5.58 µM).

Regarding `CCCCCCCC/C=C\CCCCCCCc1cc(O)cc(O)c1`, the 50% inhibitory concentration (IC50) is 10 µg/mL (≈ 28.9 µM) in [1] and 8 µg/mL (≈ 23.1 µM) in the data set on Staphylococcus aureus.

As to `C=CCCC/C=C\C=C\CCCCCCCCc1cc(O)cc(O)c1`, the IC50 with Staphylococcus aureus is 15 µg/mL (≈ 43.8 µM).

`C=CCCC/C=C\C/C=C\CCCCCCCc1cc(O)cc(O)c1`: in the data set with Leishmania major, half-maximal inhibition (IC50) was put at 3.6 µg/mL (≈ 10.5 µM) and the 90% effect level (IC90) was put at 7 µg/mL (≈ 20.4 µM). Besides, the Activity result in the data set on Vero is on record as “Non-toxic”. The molecule also had an IC50 in the data set on Staphylococcus aureus of 2.5 µg/mL (≈ 7.3 µM).

`C[C@@H]1[C@H](O)[C@@H](C)/C=C/C=C/C=C/C=C/C=C/C=C/C=C/[C@H](O[C@@H]2O[C@H](C)[C@@H](O)[C@H](N)[C@@H]2O)C[C@@H]2O[C@](O)(C[C@@H](O)C[C@@H](O)[C@H](O)CC[C@@H](O)C[C@@H](O)CC(=O)O[C@H]1C)C[C@H](O)[C@H]2C(=O)O` [AMPHOTERICIN B] yielded an IC50 with Cryptococcus neoformans of 0.75 µg/mL (≈ 0.812 µM).

In the case of `CCCCCCCCCCCCCCCCCc1cc(O)cc(O)c1`, the outcome with Candida albicans, in the data set on Nakaseomyces glabratus, in the data set on Aspergillus fumigatus and with Pichia kudriavzevii was inactive.

`O=C(O)c1cn(C2CC2)c2cc(N3CCNCC3)c(F)cc2c1=O` [CIPROFLOXACIN]: in data set [1], the IC50 worked out at 0.4 µg/mL (≈ 1.21 µM).

As to `CCCCC/C=C\C/C=C\CCCCCCCc1cc(O)cc(O)c1`, half-maximal inhibition in the data set with Staphylococcus aureus (IC50) required 6.5 µg/mL (≈ 18.9 µM).
